One experiment concerns Bacillus subtilis. Kind of experiment: Antibacterial activity against Bacillus subtilis ATCC 11562 by modified broth dilution method. It counts as functional. A digest of the protocol: (§1)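 MIC read in 96-well plates by a modified broth dilution test; streptomycin sulfate as positive control.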
Background: Dilution methods test growth across graded concentrations, often in twofold steps.

The test system of experiment [1] is Agrobacterium tumefaciens. Kind of experiment: Antibacterial activity against Agrobacterium tumefaciens No.8 ATCC 11158 by modified broth dilution method. Format: functional. Summed up: as §1
Experiment [2] concerns Staphylococcus haemolyticus. Description: Antibacterial activity against Staphylococcus haemolyticus ATCC 29970 by modified broth dilution method. It counts as functional. A digest of the protocol: as §1
The subject of another experiment is Ralstonia solanacearum. Kind of experiment: Antibacterial activity against Ralstonia solanacearum ATCC 11696 by modified broth dilution method. Format: functional.
Another experiment has as its system Pseudomonas. Description: Antibacterial activity against Pseudomonas lachrymans ATCC 11921 by modified broth dilution method. It counts as functional. Summed up: as §1
Another experiment has as its system Xanthomonas vesicatoria. Kind of experiment: Antibacterial activity against Xanthomonas vesicatoria ATCC 11633 by modified broth dilution method. It counts as functional. Summed up: as §1
For the next experiment, the system named is Pyricularia oryzae. Description: Antifungal activity against Magnaporthe oryzae assessed as inhibition of spore germination incubated for 8 hrs. Format: functional, organism-based.
A short description of experiment [3]: Cytotoxicity against human HCT8 cells by MTT assay. The conditions noted are these: HCT-8.
Experiment [4] is described as follows: Cytotoxicity against human Bel7402 cells by MTT assay. The following applies: Bel-7402.
The nature of experiment [5]: Cytotoxicity against human BGC823 cells by MTT assay. The conditions noted are these: BGC-823. Background: Formazan colour is commonly taken as a measure of viable cells.
The next experiment deals with A549. Kind of experiment: Cytotoxicity against human A549 cells by MTT assay. Format: functional, cell-based.
For a further experiment, the system named is A2780. Kind of experiment: Cytotoxicity against human A2780 cells by MTT assay.

Regarding `O[C@@H]1C=C[C@H](O)[C@@]23O[C@@]12C1(Oc2cccc4cccc(c24)O1)[C@@H]1O[C@@H]1[C@@H]3O`, the MIC (in the experiment with Bacillus subtilis; in experiment [1]; in experiment [2]; against Ralstonia solanacearum; in the experiment on Pseudomonas; in the experiment with Xanthomonas vesicatoria) was > 250 µg/mL in each case. Further, the IC50 in the experiment on Pyricularia oryzae was > 200 µg/mL; in [3] it was > 10 µM; in [4] it was > 10 µM; in [5], > 10 µM; in the experiment on A549, > 10 µM; in the experiment with A2780, > 10 µM.

`O[C@@H]1CC[C@H](O)[C@@]23O[C@@]12C1(Oc2cccc4cccc(c24)O1)[C@@H]1O[C@@H]1[C@@H]3O`: the MIC (with Bacillus subtilis; in experiment [1]; in [2]; in the experiment on Ralstonia solanacearum; in the experiment on Pseudomonas; in the experiment with Xanthomonas vesicatoria) was > 250 µg/mL each time. Further, the IC50 in the experiment with Pyricularia oryzae is > 200 µg/mL; in [3] it was > 10 µM; in experiment [4], > 10 µM; in experiment [5] it was > 10 µM; with A549, > 10 µM; with A2780, > 10 µM.

With `O=C1CCC2(Oc3cccc4cccc(c34)O2)c2c(O)ccc(O)c21` [PALMARUMYCIN CP17], the MIC (in the experiment on Bacillus subtilis; in experiment [1]; in [2]; against Ralstonia solanacearum; with Pseudomonas; in the experiment with Xanthomonas vesicatoria) was > 250 µg/mL each time. Moreover, the IC50 is > 200 µg/mL in the experiment with Pyricularia oryzae; > 10 µM in experiment [3]; > 10 µM in experiment [4]; > 10 µM in [5]; > 10 µM in the experiment with A549; > 10 µM with A2780.

Broadly, the MIC is the lowest concentration found to suppress growth. Read a low MIC as greater potency. Usually IC50 stands for the concentration that gives 50% inhibition.

(Values after ChEMBL document CHEMBL3352444, “Bioactive spirobisnaphthalenes from the endophytic fungus Berkleasmium sp” (J Nat Prod, 2014).)
